ChEMBL document CHEMBL1127428, “Studies of the active conformation of a novel series of benzamide dopamine D2 agonists” (J Med Chem, 1994)
Calls of active or inactive are those of the source. The rule behind the calls is not given here.

Tests used:
[1] = target: D(2) dopamine receptor (Homo sapiens, UniProt P14416); assay: In vitro inhibition of forskolin-stimulated cAMP accumulation in GH4C1 cells transfected with the human Dopamine D2 receptor; type: functional, cell-based, GH4-C1
[2] = target: D(2) dopamine receptor (Rattus norvegicus, UniProt P61169); assay: Binding affinity towards Dopamine D2 receptor from rat striatal membranes, using [3H]- spiperone as radioligand
How it was run: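 Displacement of [3H]spiperone (0.2 nM, final) from rat striatal membranes; nonspecific binding defined with (+)-butaclamol (1 μM). Four to six concentrations, each run in triplicate; IC50 obtained by nonlinear regression.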

[3] = tested on: Mus musculus; assay: Tested for the inhibition of Spontaneous locomotor activity; Not active, ED50 > 30 mg/kg; type: functional, organism-based; set-up: dose 30 mg/kg
How it was run: (§1)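 Mice dosed ip, then immediately tested for 1 h of exploratory locomotion in darkened cylindrical photobeam chambers. Activity expressed as percent of vehicle-treated animals. ED50 (95% confidence range) derived from three to six doses, 6–18 animals per dose.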

[4] = organism: Mus musculus; assay: Tested for the inhibition of Spontaneous locomotor activity; type: functional; how it was run: as §1
[5] = (§2) Tested in vitro for intrinsic activity relative to quinpirole
How it was run: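 GH4C1 cells transfected with human D2 receptor (long form); agonism read as inhibition of forskolin-stimulated cAMP accumulation. Intrinsic activity = maximal response relative to the full D2 agonist quinpirole (set at 1.0).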

[6] = as §2; type: ADME
How it was run: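 Human D2 receptor (long form) expressed by transfection in GH4C1 cells. Agonism was read as inhibition of forskolin-stimulated cAMP accumulation. Intrinsic activity was the maximal response expressed relative to the maximal response of the full D2 agonist quinpirole.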

D(2) dopamine receptor (Homo sapiens, UniProt P14416), sequence (P14416 whole entry): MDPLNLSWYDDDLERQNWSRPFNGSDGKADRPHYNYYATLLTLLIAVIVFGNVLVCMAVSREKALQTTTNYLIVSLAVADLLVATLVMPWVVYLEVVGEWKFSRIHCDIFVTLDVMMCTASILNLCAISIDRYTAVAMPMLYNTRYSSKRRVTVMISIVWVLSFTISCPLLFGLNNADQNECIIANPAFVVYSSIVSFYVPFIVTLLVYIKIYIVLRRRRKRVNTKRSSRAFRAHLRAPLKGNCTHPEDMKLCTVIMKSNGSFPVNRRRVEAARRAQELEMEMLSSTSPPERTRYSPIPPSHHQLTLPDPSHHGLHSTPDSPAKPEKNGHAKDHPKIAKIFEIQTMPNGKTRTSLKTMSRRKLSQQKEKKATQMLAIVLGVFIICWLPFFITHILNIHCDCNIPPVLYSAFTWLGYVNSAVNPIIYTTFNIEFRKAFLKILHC
D(2) dopamine receptor (Rattus norvegicus, UniProt P61169), sequence (P61169 whole entry): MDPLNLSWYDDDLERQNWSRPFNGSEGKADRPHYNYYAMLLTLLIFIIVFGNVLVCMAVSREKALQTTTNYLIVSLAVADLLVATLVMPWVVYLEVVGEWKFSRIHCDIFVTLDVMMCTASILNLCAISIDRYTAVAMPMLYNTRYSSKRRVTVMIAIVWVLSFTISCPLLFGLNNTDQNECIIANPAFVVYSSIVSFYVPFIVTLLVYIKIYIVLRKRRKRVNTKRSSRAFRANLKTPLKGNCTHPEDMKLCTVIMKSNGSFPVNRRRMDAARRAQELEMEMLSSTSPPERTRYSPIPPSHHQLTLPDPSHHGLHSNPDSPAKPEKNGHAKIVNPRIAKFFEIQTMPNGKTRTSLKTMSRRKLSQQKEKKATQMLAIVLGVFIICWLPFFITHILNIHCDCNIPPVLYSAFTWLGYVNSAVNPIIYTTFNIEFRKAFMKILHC

| SMILES | EC50 [1] | IC50 [2] | ED50 [3] | ED50 [4] | Intrinsic activity [5] | Intrinsic activity [6] |
| --- | --- | --- | --- | --- | --- | --- |
| O=C(N[C@H]1CC[C@H]2C[C@H](N3CCN(c4ccccn4)CC3)CC[C@@H]2C1)c1ccccc1 | > 1000 nM | 7100 nM | inactive | – | – | – |
| O=C(N[C@@H]1CC[C@H]2C[C@H](N3CCN(c4ccccn4)CC3)CC[C@@H]2C1)c1ccccc1 | > 1000 nM | 5800 nM | – | 14.3 mg/kg | – | – |
| O=C(N[C@@H]1CC[C@H]2C[C@@H](N3CCN(c4ccccn4)CC3)CC[C@@H]2C1)c1ccccc1 | 10.4 nM | 72.7 nM | – | 0.1 mg/kg | 0.98 | – |
| O=C(N[C@H]1CC[C@H](CCN2CCN(c3ccccn3)CC2)CC1)c1ccccc1 | 4.9 nM | 443 nM | – | 0.16 mg/kg | 0.83 | – |
| CCCN1CCC[C@@H]2Cc3n[nH]cc3C[C@H]21 (single isomer, unassigned) [QUINPIROLE] | – | – | – | – | – | 1 |
| O=C(N[C@H]1CC[C@H]2C[C@@H](N3CCN(c4ccccn4)CC3)CC[C@@H]2C1)c1ccccc1 | 240 nM | 1100 nM | – | 6.9 mg/kg | 0.63 | – |
